# Active and inactive are the calls of the source. The calls are words filed in the database; no cut-off is given here.
# What was measured:
# [1] = test system: Mus musculus; experiment: Immunostimulatory activity in C57BL/6 mouse assessed as inhibition of TLR3 agonist-induced MIG production in serum at 10 mg/kg, sc administered 24 hrs prior to TLR3 agonist challenge measured after 2 hrs by Luminex multiplex assay
# [2] = test system: Mus musculus; experiment: Immunostimulatory activity in C57BL/6 mouse assessed as inhibition of TLR3 agonist-induced KC production in serum at 10 mg/kg, sc administered 24 hrs prior to TLR3 agonist challenge measured after 2 hrs by Luminex multiplex assay
# [3] = test system: Mus musculus; experiment: Immunostimulatory activity in C57BL/6 mouse assessed as inhibition of 0.25 mg/kg 5'-CTATCTGACGTTCTCTGT-3'-induced IL12 production in serum at 10 mg/kg, sc administered 24 hrs prior to 5'-CTATCTGACGTTCTCTGT-3' challenge measured after 2 hrs by sandwich ELISA; assay type: functional
# In short: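 C57BL/6 mice received 10 mg/kg ODN sc in the right flank. After 24 h, the CpG TLR9 agonist ODN was given sc in the left flank at 0.25, 0.5 or 1 mg/kg. Serum IL-12 was measured by ELISA 2 h after challenge. Naive mice served as reference. Representative of two experiments.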
# [4] = test system: Mus musculus; experiment: Immunostimulatory activity in sc dosed C57BL/6 mouse assessed as inhibition of 5'-CTATCTGACGTTCTCTGT-3'-induced IL12 production in serum administered 24 hrs prior to 5'-CTATCTGACGTTCTCTGT-3' challenge measured after 2 hrs by sandwich ELISA; assay type: functional, organism-based
# In short: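 Test ODN was given sc in the right flank of C57BL/6 mice at 2, 5 or 10 mg/kg. After 24 h (or 24, 48 or 72 h in the duration study), the agonist ODN was given sc in the left flank at 0.25, 0.5 or 1 mg/kg (0.5 mg/kg by default). Serum was taken 2 h later by retro-orbital bleed, and IL-12 was measured by sandwich ELISA.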
# [5] = test system: Mus musculus; experiment: Immunostimulatory activity in C57BL/6 mouse assessed as inhibition of LPS-induced IL10 production in serum at 10 mg/kg, sc administered 24 hrs prior to LPS challenge measured after 2 hrs by Luminex multiplex assay
# [6] = test system: Mus musculus; experiment: Immunostimulatory activity in C57BL/6 mouse assessed as inhibition of TLR3 agonist-induced IL6 production in serum at 10 mg/kg, sc administered 24 hrs prior to TLR3 agonist challenge measured after 2 hrs by Luminex multiplex assay
# [7] = test system: Mus musculus; experiment: Immunostimulatory activity in C57BL/6 mouse assessed as inhibition of 5'-CTATCTGACGTTCTCTGT-3'-induced MIG production in serum at 5 mg/kg, sc administered 24 hrs prior to 5'-CTATCTGACGTTCTCTGT-3' challenge measured after 2 hrs by Luminex multiplex assay; assay type: functional; details: C57BL/6, sc, route subcutaneous
# [8] = test system: Mus musculus; experiment: Immunostimulatory activity in C57BL/6 mouse assessed as inhibition of 5'-CTATCTGACGTTCTCTGT-3'-induced IL6 production in serum at 5 mg/kg, sc administered 24 hrs prior to 5'-CTATCTGACGTTCTCTGT-3' challenge measured after 2 hrs by Luminex multiplex assay; assay type: functional; details: C57BL/6, sc, route subcutaneous
# [9] = test system: Mus musculus; experiment: Immunostimulatory activity in C57BL/6 mouse assessed as inhibition of LPS-induced IL12 production in serum at 10 mg/kg, sc administered 24 hrs prior to LPS challenge measured after 2 hrs by Luminex multiplex assay
# [10] = test system: Mus musculus; experiment: Immunostimulatory activity in C57BL/6 mouse assessed as inhibition of TLR3 agonist-induced MIP1a production in serum at 10 mg/kg, sc administered 24 hrs prior to TLR3 agonist challenge measured after 2 hrs by Luminex multiplex assay
# [11] = test system: Mus musculus; experiment: Immunostimulatory activity in C57BL/6 mouse assessed as inhibition of TLR3 agonist-induced IL10 production in serum at 10 mg/kg, sc administered 24 hrs prior to TLR3 agonist challenge measured after 2 hrs by Luminex multiplex assay
# [12] = test system: Mus musculus; experiment: Immunostimulatory activity in C57BL/6 mouse assessed as inhibition of TLR3 agonist-induced MCP1 production in serum at 10 mg/kg, sc administered 24 hrs prior to TLR3 agonist challenge measured after 2 hrs by Luminex multiplex assay
# [13] = test system: Mus musculus; experiment: Immunostimulatory activity in C57BL/6 mouse assessed as inhibition of 5'-CTATCTGACGTTCTCTGT-3'-induced IP10 production in serum at 5 mg/kg, sc administered 24 hrs prior to 5'-CTATCTGACGTTCTCTGT-3' challenge measured after 2 hrs by Luminex multiplex assay; assay type: functional; details: C57BL/6, sc, route subcutaneous
# [14] = test system: Mus musculus; experiment: Immunostimulatory activity in C57BL/6 mouse assessed as inhibition of 5'-CTATCTGACGTTCTCTGT-3'-induced IL12 production in serum at 10 mg/kg, sc administered 24 hrs prior to 5'-CTATCTGACGTTCTCTGT-3' challenge measured after 2 hrs by sandwich ELISA; assay type: functional; details: C57BL/6, sc, route subcutaneous
# In short: (§1)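 C57BL/6 mice received 10 mg/kg ODN sc in the right flank. The TLR9 agonist ODN was then given at 0.5 mg/kg sc in the left flank 24, 48 or 72 h later. Serum IL-12 was measured by ELISA 2 h after challenge. Naive serum served as reference. Representative of three experiments.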
# [15] = test system: Mus musculus; experiment: Immunostimulatory activity in C57BL/6 mouse assessed as inhibition of 5'-CTATCTGACGTTCTCTGT-3'-induced MCP1 production in serum at 5 mg/kg, sc administered 24 hrs prior to 5'-CTATCTGACGTTCTCTGT-3' challenge measured after 2 hrs by Luminex multiplex assay; assay type: functional; details: C57BL/6, sc, route subcutaneous
# [16] = test system: Mus musculus; experiment: Immunostimulatory activity in C57BL/6 mouse assessed as inhibition of TLR3 agonist-induced IL12 production in serum at 10 mg/kg, sc administered 24 hrs prior to TLR3 agonist challenge measured after 2 hrs by Luminex multiplex assay
# [17] = test system: Mus musculus; experiment: Immunostimulatory activity in C57BL/6 mouse assessed as inhibition of LPS-induced MCP1 production in serum at 10 mg/kg, sc administered 24 hrs prior to LPS challenge measured after 2 hrs by Luminex multiplex assay
# [18] = test system: Mus musculus; experiment: Immunostimulatory activity in C57BL/6 mouse assessed as inhibition of 5'-CTATCTGACGTTCTCTGT-3'-induced IL12 production in serum at 10 mg/kg, sc administered 72 hrs prior to 5'-CTATCTGACGTTCTCTGT-3' challenge measured after 2 hrs by sandwich ELISA; assay type: functional; details: C57BL/6, sc, route subcutaneous
# In short: as §1
# [19] = test system: Mus musculus; experiment: Immunostimulatory activity in C57BL/6 mouse assessed as inhibition of 5'-CTATCTGACGTTCTCTGT-3'-induced KC production in serum at 5 mg/kg, sc administered 24 hrs prior to 5'-CTATCTGACGTTCTCTGT-3' challenge measured after 2 hrs by Luminex multiplex assay; assay type: functional; details: C57BL/6, sc, route subcutaneous
structure (smiles),measurement,setting,value
COC1[C@H](n2cnc3c(=O)[nH]c(N)nc32)O[C@H](COP(=O)(S)O[C@H]2C[C@H](n3cc(C)c(N)nc3=O)O[C@@H]2COP(=O)(S)O[C@H]2C[C@H](n3cnc4c(N)ncnc43)O[C@@H]2COP(=O)(S)O[C@H]2C[C@H](n3cnc4c(=O)[nH]c(N)nc43)O[C@@H]2COP(=O)(S)O[C@H]2C[C@H](n3cc(C)c(=O)[nH]c3=O)O[C@@H]2COP(=O)(S)O[C@H]2C[C@H](n3ccc(N)nc3=O)O[C@@H]2COP(=O)(S)O[C@H]2C[C@H](n3cc(C)c(=O)[nH]c3=O)O[C@@H]2COP(=O)(S)O[C@H]2C[C@H](n3cnc4c(N)ncnc43)O[C@@H]2COP(=O)(S)O[C@H]2C[C@H](n3cc(C)c(=O)[nH]c3=O)O[C@@H]2COP(=O)(S)O[C@H]2C[C@H](n3ccc(N)nc3=O)O[C@@H]2CO)[C@H]1OP(=O)(S)OC[C@H]1O[C@@H](n2cc(C)c(=O)[nH]c2=O)C[C@@H]1OP(=O)(S)OC[C@H]1O[C@@H](n2cc(C)c(=O)[nH]c2=O)C[C@@H]1OP(=O)(S)OC[C@H]1O[C@@H](n2ccc(N)nc2=O)C[C@@H]1OP(=O)(S)OC[C@H]1O[C@@H](n2cc(C)c(=O)[nH]c2=O)C[C@@H]1OP(=O)(S)OC[C@H]1O[C@@H](n2ccc(N)nc2=O)C[C@@H]1OP(=O)(S)OC[C@H]1O[C@@H](n2cc(C)c(=O)[nH]c2=O)C[C@@H]1OP(=O)(S)OC[C@H]1O[C@@H](n2cnc3c(=O)[nH]c(N)nc32)C[C@@H]1OP(=O)(S)OC[C@H]1O[C@@H](n2cc(C)c(=O)[nH]c2=O)C[C@@H]1O (some centres undefined),Activity,[1],inactive
same,Activity,[2],inactive
same,inhibition (INH),[3],85%
same,Activity,[4],Dose-dependent effect
same,Activity,[5],inactive
same,Activity,[6],inactive
same,inhibition in vivo at 5 mg/kg,[7],50%
same,inhibition in vivo at 5 mg/kg,[8],50%
same,Activity,[9],inactive
same,Activity,[10],inactive
same,Activity,[11],inactive
same,Activity,[12],inactive
same,inhibition in vivo at 5 mg/kg,[13],50%
same,inhibition in vivo at 10 mg/kg,[14],81%
same,inhibition in vivo at 5 mg/kg,[15],50%
same,Activity,[16],inactive
same,Activity,[17],inactive
same,inhibition in vivo at 10 mg/kg,[18],35%
same,inhibition in vivo at 5 mg/kg,[19],50%

# Reference: ChEMBL document CHEMBL1152452, “Modifications incorporated in CpG motifs of oligodeoxynucleotides lead to antagonist activity of toll-like receptors 7 and 9” (2009)
